Source: ChEMBL document CHEMBL3045113, “Inhibition of plant-pathogenic bacteria by short synthetic cecropin A-melittin hybrid peptides” (Appl Environ Microbiol, 2006)
Converted amounts (≈) assume the structure as drawn. The source made the active and inactive calls. The rule behind the calls is not given here. *1 amine or outer side, *2 acyl side, *3 side chain or, on linkers, in order; H or OH if unused. Where a SMILES comes first, the peptide text is derived from it. [ ]: non-standard residue; d: D form. The star is where a group is joined. X1 = O=C([C@H](Cc1c[nH]c2ccccc12)N(Cc1ccccc1)[*:1])[*:2]; Palmitoyl = CCCCCCCCCCCCCCCC(=O)*; Tos = Cc1ccc(S(=O)(=O)*)cc1; Bz = O=C(c1ccccc1)*

Key:
[1] = Hemolytic activity against Homo sapiens (human) RBC assessed as hemoglobin release after 1 hr; format: ADME, cell-based, Erythrocyte; details: red blood cells, read-out: HD50
Procedure, shortened: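 Fresh EDTA-anticoagulated human blood was washed in Tris buffer (10 mM Tris, 150 mM NaCl, pH 7.2) and used as a 5% suspension. Equal volumes of cells and peptide at 800 to 12.5 μM were shaken for 1 h at 37°C, then centrifuged. Supernatant A540 was taken relative to buffer and a melittin full-lysis control. HD50 was derived by probit fit.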

[2] = test system: Xanthomonas vesicatoria; experiment: Bactericidal activity against Xanthomonas vesicatoria 2133-2 assessed as decrease in survival at 5 uM after 48 hr; format: functional, organism-based
Procedure, shortened: (§1)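 LB broth cultures at 4 × 10⁶ CFU/ml were exposed to 5 μM peptide. Samples taken every 30 min over 3 h were diluted 10-fold and plated on LB agar. Colonies were counted after 48 h at 25°C, and survival is expressed as % of the starting count.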

[3] = test system: Erwinia amylovora; experiment: Bactericidal activity against Erwinia amylovora PMV6076 assessed as decrease in survival at 5 uM after 48 hr; format: functional, organism-based; procedure, shortened: as §1
[4] = test system: Pseudomonas syringae pv. syringae; experiment: Bactericidal activity against Pseudomonas syringae pv. syringae EPS94 assessed as decrease in survival at 5 uM after 48 hr; format: functional, organism-based; procedure, shortened: as §1
[5] = test system: Xanthomonas vesicatoria; experiment: Antibacterial activity against Xanthomonas vesicatoria 2133-2 assessed as growth inhibition after 48 hr; format: functional; details: 2133-2, 48 h, read-out: ED50 (the source's name)
Procedure, shortened: (§2)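 Growth was read as OD600 every hour for 48 h at 25°C in tryptic soy broth across a peptide dilution series, in duplicate, repeated twice. Growth is the area under the curve, and inhibition is given as % of the water control. ED50 comes from a probit-dose model fitted by nonlinear least squares.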

[6] = test system: Pseudomonas syringae pv. syringae; experiment: Antibacterial activity against Pseudomonas syringae pv. syringae EPS94 assessed as growth inhibition after 48 hr; format: functional; details: EPS94, 48 h, read-out: ED50 (the source's name); procedure, shortened: as §2
[7] = test system: Erwinia amylovora; experiment: Antibacterial activity against Erwinia amylovora PMV6076 assessed as growth inhibition after 48 hr; format: functional; details: PMV6076, 48 h, read-out: ED50 (the source's name); procedure, shortened: as §2
[8] = test system: Xanthomonas vesicatoria; experiment: Antibacterial activity against Xanthomonas vesicatoria 2133-2 after 48 hr by broth dilution method; format: functional; details: 2133-2, 48 h
Procedure, shortened: (§3)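 Broth microdilution in tryptic soy broth with bacteria from a 10⁸ CFU/ml suspension. Final peptide levels were 750 down to 25 μM, or 250 to 3.12 μM for cecropin A. Plates were held at 25°C with OD600 read hourly for 48 h, in duplicate wells, and the run was repeated twice. MIC is the lowest concentration with no growth at 48 h.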

[9] = test system: Pseudomonas syringae pv. syringae; experiment: Antibacterial activity against Pseudomonas syringae pv. syringae EPS94 after 48 hr by broth dilution method; format: functional; details: EPS94, 48 h; procedure, shortened: as §3
[10] = test system: Erwinia amylovora; experiment: Antibacterial activity against Erwinia amylovora PMV6076 after 48 hr by broth dilution method; format: functional; details: PMV6076, 48 h; procedure, shortened: as §3
[11] = test system: Pseudomonas syringae pv. syringae; experiment: Antibacterial activity against Pseudomonas syringae pv. syringae EPS94 at 25 to 750 uM after 48 hr by broth dilution method; format: functional, organism-based; procedure, shortened: as §3
[12] = test system: Erwinia amylovora; experiment: Antibacterial activity against Erwinia amylovora PMV6076 at 25 to 750 uM after 48 hr by broth dilution method; format: functional, organism-based; procedure, shortened: as §3
[13] = test system: Xanthomonas vesicatoria; experiment: Antibacterial activity against Xanthomonas vesicatoria 2133-2 at 25 to 750 uM after 48 hr by broth dilution method; format: functional, organism-based; procedure, shortened: as §3
[14] = Stability of the compound in tris buffer at pH 7.6 at 50 ug/ml after 45 min by HPLC method in presence of proteinase K; details: pH 7.6, 0.75 h
[15] = test system: Xanthomonas vesicatoria; experiment: Bactericidal activity against Xanthomonas vesicatoria 2133-2 assessed as decrease in survival at 5 uM after 90 min; format: functional, organism-based; procedure, shortened: as §1

Row | Compound | MIC [8] | MIC [9] | MIC [10] | Stability [14] | HC50 at 1 h [1] | Activity [2] | Activity [3] | Activity [4] | EC50 [5] | EC50 [6] | EC50 [7] | Activity [11] | Activity [12] | Activity [13] | Activity [15]
1 | H-FKLFKKILKVL-NH2 |  |  |  |  |  |  |  |  |  |  |  | inactive | inactive | inactive | 
2 | CC[C@H](C)[C@H](NC(=O)[C@H](CCCCN)NC(=O)[C@H](CCCCN)NC(=O)[C@H](Cc1ccccc1)NC(=O)[C@H](CC(C)C)NC(=O)[C@H](CCCCN)NC(=O)[C@@H](N)CCCCN)C(=O)N[C@@H](CC(C)C)C(=O)N[C@@H](CCCCN)C(=O)N[C@@H](CCCCN)C(=O)N[C@@H](CC(C)C)C(N)=O |  |  |  |  |  |  |  |  |  |  |  | inactive | inactive | inactive | 
3 | CCCCCCCCCCCCCCCC(=O)N[C@@H](Cc1c[nH]c2ccccc12)C(=O)N[C@@H](CCCCN)C(=O)N[C@@H](CC(C)C)C(=O)N[C@@H](Cc1ccccc1)C(=O)N[C@@H](CCCCN)C(=O)N[C@@H](CCCCN)C(=O)N[C@H](C(=O)N[C@@H](CC(C)C)C(=O)N[C@@H](CCCCN)C(=O)N[C@H](C(=O)N[C@@H](CC(C)C)C(N)=O)C(C)C)[C@@H](C)CC (Palmitoyl-WKLFKKILKVL-NH2) | 25 µM (≈ 41.3 µg/mL) | 50 µM (≈ 82.7 µg/mL) | 50 µM (≈ 82.7 µg/mL) |  | 6 µM |  |  |  | 14.7 µM | 56.8 µM | 60 µM |  |  |  | 
4 | H-YKLFKKILKVL-NH2 |  |  |  |  |  |  |  |  |  |  |  | inactive | inactive | inactive | 
5 | CC[C@H](C)[C@H](NC(=O)[C@H](CCCCN)NC(=O)[C@H](CCCCN)NC(=O)[C@H](Cc1ccccc1)NC(=O)[C@H](CC(C)C)NC(=O)[C@H](CCCCN)NC(=O)[C@@H](N)CCCCN)C(=O)N[C@@H](CC(C)C)C(=O)N[C@@H](CCCCN)C(=O)N[C@H](C(=O)N[C@@H](CC(C)C)C(N)=O)C(C)C [KKLFKKILKVL-NH2] | 12 µM (≈ 16.3 µg/mL) | 2 µM (≈ 2.71 µg/mL) | 5 µM (≈ 6.78 µg/mL) | Unstable | 334 µM | Active | Active | Active | 7.3 µM | 1.6 µM | 4.3 µM |  |  |  | 
6 | H-LKLFKKILKVL-NH2 | 10 µM | 5 µM | 5 µM | Unstable | 190 µM | Active | Active | Active | 4.1 µM | 3.2 µM | 4.3 µM |  |  |  | 
7 | CC[C@H](C)[C@H](NC(=O)[C@H](CCCCN)NC(=O)[C@H](CCCCN)NC(=O)[C@H](Cc1ccccc1)NC(=O)[C@H](CC(C)C)NC(=O)[C@H](CCCCN)NC(=O)[C@@H](N)CCCCN)C(=O)N[C@@H](CC(C)C)C(=O)N[C@@H](CCCCN)C(=O)N[C@@H](Cc1ccccc1)C(=O)N[C@@H](CC(C)C)C(N)=O [KKLFKKILKFL-NH2] | 2 µM (≈ 2.81 µg/mL) | 2 µM (≈ 2.81 µg/mL) | 2 µM (≈ 2.81 µg/mL) | Stable | 203 µM |  | Active | Active | 1.9 µM | 2.1 µM | 2.5 µM |  |  |  | Active
8 | H-WKLFKKILKVL-NH2 | 7 µM | 7 µM | 7 µM | Unstable | 104 µM | Active | Active | Active | 3.6 µM | 5.5 µM | 5.5 µM |  |  |  | 
9 | CC[C@H](C)[C@H](NC(=O)[C@H](CCCCN)NC(=O)[C@H](CCCCN)NC(=O)[C@H](Cc1ccccc1)NC(=O)[C@H](CC(C)C)NC(=O)[C@H](CCCCN)NC(=O)[C@@H](N)Cc1c[nH]c2ccccc12)C(=O)N[C@@H](CC(C)C)C(=O)N[C@@H](CCCCN)C(=O)N[C@@H](Cc1ccc(O)cc1)C(=O)N[C@@H](CC(C)C)C(N)=O | 2 µM (≈ 2.96 µg/mL) | 2 µM (≈ 2.96 µg/mL) | 2 µM (≈ 2.96 µg/mL) |  | 42 µM |  |  |  | 2.3 µM | 2.7 µM | 3.2 µM |  |  |  | 
10 | H-WKLFKKILKKL-NH2 |  |  |  |  |  |  |  |  |  |  |  | inactive | inactive | inactive | 

Further lines, with some results ahead:

Row | MIC [8] | MIC [9] | MIC [10] | Stability [14] | Compound | HC50 at 1 h [1] | Activity [2] | Activity [3] | Activity [4] | EC50 [5] | EC50 [6] | EC50 [7] | Activity [11] | Activity [12] | Activity [13] | Activity [15]
11 | 2 µM (≈ 3.01 µg/mL) | 5 µM (≈ 7.53 µg/mL) | 7 µM (≈ 10.5 µg/mL) |  | CC[C@H](C)[C@H](NC(=O)[C@H](CCCCN)NC(=O)[C@H](CCCCN)NC(=O)[C@H](Cc1ccccc1)NC(=O)[C@H](CC(C)C)NC(=O)[C@H](CCCCN)NC(=O)[C@H](Cc1c[nH]c2ccccc12)NCc1ccccc1)C(=O)N[C@@H](CC(C)C)C(=O)N[C@@H](CCCCN)C(=O)N[C@H](C(=O)N[C@@H](CC(C)C)C(N)=O)C(C)C (H-[X1]KLFKKILKVL-NH2) | 30 µM | Active | inactive | Active | 2.5 µM | 3.8 µM | 5 µM |  |  |  | 
12 | < 2 µM | 15 µM (≈ 22.8 µg/mL) | 15 µM (≈ 22.8 µg/mL) | Unstable | CC[C@H](C)[C@H](NC(=O)[C@H](CCCCN)NC(=O)[C@H](CCCCN)NC(=O)[C@H](Cc1ccccc1)NC(=O)[C@H](CC(C)C)NC(=O)[C@H](CCCCN)NC(=O)[C@H](Cc1c[nH]c2ccccc12)NC(=O)c1ccccc1)C(=O)N[C@@H](CC(C)C)C(=O)N[C@@H](CCCCN)C(=O)N[C@H](C(=O)N[C@@H](CC(C)C)C(N)=O)C(C)C (Bz-WKLFKKILKVL-NH2) | 11 µM |  |  |  |  | 9.5 µM | 15.1 µM |  |  |  | 
13 | 2 µM | 7 µM | 10 µM | Unstable | Ac-WKLFKKILKVL-NH2 | 17 µM |  |  |  | 2 µM | 4.3 µM | 9 µM |  |  |  | 
14 | < 2 µM | 12 µM (≈ 18.8 µg/mL) | 12 µM (≈ 18.8 µg/mL) |  | CC[C@H](C)[C@H](NC(=O)[C@H](CCCCN)NC(=O)[C@H](CCCCN)NC(=O)[C@H](Cc1ccccc1)NC(=O)[C@H](CC(C)C)NC(=O)[C@H](CCCCN)NC(=O)[C@H](Cc1c[nH]c2ccccc12)NS(=O)(=O)c1ccc(C)cc1)C(=O)N[C@@H](CC(C)C)C(=O)N[C@@H](CCCCN)C(=O)N[C@H](C(=O)N[C@@H](CC(C)C)C(N)=O)C(C)C (Tos-WKLFKKILKVL-NH2) | 10 µM |  |  |  |  | 6.9 µM | 11.2 µM |  |  |  | 
15 | < 2 µM | 5 µM | 5 µM |  | H-WKLFKKILKWL-NH2 | 26 µM |  |  |  |  | 2.5 µM | 3 µM |  |  |  | 
16 | < 2 µM | 5 µM | 5 µM |  | H-WKLFKKILKFL-NH2 | 32 µM |  |  |  |  | 1.9 µM | 1.3 µM |  |  |  | 
